This note sets out measurements from ChEMBL document CHEMBL1152771, “Identification of Shc Src homology 2 domain-binding peptoid-peptide hybrids” (J Med Chem, 2009).

SMILES strings stand for the structures. *1 amine or outer side, *2 acyl side, *3 side chain or, on linkers, in order; H or OH if unused. Where a SMILES comes first, the peptide text is derived from it. [ ]: non-standard residue; d: D form. The star is where a group is joined. Gly(N-but-3-enyl) = O=C(CN(CCC=[*:3])[*:1])[*:2]; X5 = C=CCN([C@@H](CC(C)C)C(=O)[*:2])[*:1]; pY = N[C@@H](Cc1ccc(OP(=O)(O)O)cc1)C(=O)O; NH(but-3-enyl) = C=CCCN*; NHAllyl = C=CCN*

In the test the target is T1, SHC-transforming protein 1 (Homo sapiens, UniProt P29353).
T1 sequence (P29353 whole entry): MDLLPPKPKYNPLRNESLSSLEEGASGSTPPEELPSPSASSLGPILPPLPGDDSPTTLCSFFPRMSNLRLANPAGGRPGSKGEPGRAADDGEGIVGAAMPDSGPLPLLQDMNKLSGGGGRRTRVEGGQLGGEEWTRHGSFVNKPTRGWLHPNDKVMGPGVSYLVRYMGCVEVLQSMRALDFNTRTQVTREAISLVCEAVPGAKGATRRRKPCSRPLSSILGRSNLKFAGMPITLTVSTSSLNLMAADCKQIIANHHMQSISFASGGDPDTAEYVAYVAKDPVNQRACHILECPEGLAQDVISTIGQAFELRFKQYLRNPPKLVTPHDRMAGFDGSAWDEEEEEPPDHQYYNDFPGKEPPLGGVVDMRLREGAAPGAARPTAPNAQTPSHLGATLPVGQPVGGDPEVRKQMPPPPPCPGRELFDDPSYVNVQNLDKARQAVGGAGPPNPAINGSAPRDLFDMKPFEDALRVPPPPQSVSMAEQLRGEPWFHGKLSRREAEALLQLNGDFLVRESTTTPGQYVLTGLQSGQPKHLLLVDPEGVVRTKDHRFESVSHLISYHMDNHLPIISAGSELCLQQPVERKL
As to the kind of experiment: Displacement of FITC-tagged NH-(CH2)4-CO-phospho-tyrosine-glutamine-glycine-leucine-serine-amide from Shc Src homology 2 domain by fluorescence anisotropy competition assay. A digest of the protocol:
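Competition FA: preformed complex of 2 μM Shc SH2 domain protein and 10 nM FITC reference peptide in 10 mM HEPES, 150 mM NaCl pH 7.5 with 10% (v/v) DMSO; unlabeled competitors serially diluted from 500 μM. Excitation 485 nm, parallel/perpendicular emission 535 nm. Fractional binding from anisotropy; IC50 where spline (order three, three knots) reached one half.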

`C=CCNC(=O)[C@H](CC(C)C)N(CC=C)C(=O)CNC(=O)[C@H](CCC(N)=O)NC(=O)[C@H](Cc1ccc(OP(=O)(O)O)cc1)NC(C)=O` had an IC50 of 81 µM. In turn, `CC(=O)N[C@@H](Cc1ccc(OP(=O)(O)O)cc1)C(=O)N[C@@H](CCC(N)=O)C(=O)N(CCCC(C)C)CC(=O)N[C@@H](CC(C)C)C(N)=O` had an IC50 of 29 µM. `CC#CCN(CC(=O)N[C@@H](CC(C)C)C(N)=O)C(=O)[C@H](CCC(N)=O)NC(=O)[C@H](Cc1ccc(OP(=O)(O)O)cc1)NC(C)=O` came in with an IC50 of 83 µM.

Take `CC(=O)N[C@@H](Cc1ccc(OP(=O)(O)O)cc1)C(=O)N[C@@H](CCC(N)=O)C(=O)N(CCCCC#N)CC(=O)N[C@@H](CC(C)C)C(N)=O`: the IC50 was determined as 44 µM. Still for that read-out and setting: in the case of `CCC#CCN(CC(=O)N[C@@H](CC(C)C)C(N)=O)C(=O)[C@H](CCC(N)=O)NC(=O)[C@H](Cc1ccc(OP(=O)(O)O)cc1)NC(C)=O` it was 17 µM; in that of `CCSCCN(CC(=O)N[C@@H](CC(C)C)C(N)=O)C(=O)[C@H](CCC(N)=O)NC(=O)[C@H](Cc1ccc(OP(=O)(O)O)cc1)NC(C)=O`, 34 µM.

Turning to `CC(=O)N[C@@H](Cc1ccc(OP(=O)(O)O)cc1)C(=O)N[C@@H](CCC(N)=O)C(=O)N(CCCC(F)(F)F)CC(=O)N[C@@H](CC(C)C)C(N)=O`, the IC50 came out at 23 µM. Compound `C=CCCCN(CC(=O)N[C@@H](CC(C)C)C(N)=O)C(=O)[C@H](CCC(N)=O)NC(=O)[C@H](Cc1ccc(OP(=O)(O)O)cc1)NC(C)=O` had an IC50 of 16 µM. In the case of `C=CCCCCN(CC(=O)N[C@@H](CC(C)C)C(N)=O)C(=O)[C@H](CCC(N)=O)NC(=O)[C@H](Cc1ccc(OP(=O)(O)O)cc1)NC(C)=O`, the 50% inhibitory concentration (IC50) was found to be 14 µM.

`CC(=O)N[C@@H](Cc1ccc(OP(=O)(O)O)cc1)C(=O)N[C@@H](CCC(N)=O)C(=O)N(CCCCF)CC(=O)N[C@@H](CC(C)C)C(N)=O`: the half-maximal inhibitory concentration (IC50) came out at 40 µM.

Compound `C=CCNC(=O)[C@H](CC(C)C)NC(=O)CNC(=O)[C@H](CCC(N)=O)NC(=O)[C@H](Cc1ccc(OP(=O)(O)O)cc1)N(CC=C)C(C)=O` returned an IC50 of 450 µM. Consider `C=CCNC(=O)[C@H](CO)NC(=O)[C@H](CC(C)C)N(CC=C)C(=O)CNC(=O)[C@H](CCC(N)=O)NC(=O)[C@H](Cc1ccc(OP(=O)(O)O)cc1)NC(C)=O` (Ac-[pY]QG[X5]S-NHAllyl), for which the IC50 amounted to 353 µM. `C=CCCNC(=O)[C@H](CO)NC(=O)[C@H](CC(C)C)NC(=O)CN(CCC=C)C(=O)[C@H](CCC(N)=O)NC(=O)[C@H](Cc1ccc(OP(=O)(O)O)cc1)NC(C)=O` (Ac-[pY]Q[Gly(N-but-3-enyl)]LS-{NH(but-3-enyl)}) came in with an IC50 of 8 µM. `C=CCNC(=O)[C@H](CO)NC(=O)[C@H](CC(C)C)NC(=O)CNC(=O)[C@H](CCC(N)=O)NC(=O)[C@H](Cc1ccc(OP(=O)(O)O)cc1)N(CC=C)C(C)=O` (HELM PEPTIDE1{[ac].[C=CCN([C@@H](Cc1ccc(OP(=O)(O)O)cc1)C(=O)[*:2])[*:1]].Q.G.L.S.[C=CCN[*:1]]}$$$$V2.0) returned an IC50 of 41 µM.

With `CC(=O)NCCCCC(=O)N[C@@H](Cc1ccc(OP(=O)(O)O)cc1)C(=O)N[C@@H](CCC(N)=O)C(=O)NCC(=O)N[C@@H](CC(C)C)C(=O)N[C@@H](CO)C(N)=O` (HELM PEPTIDE1{[ac].[O=C(CCCCN[*:1])[*:2]].[O=C([C@H](Cc1ccc(OP(=O)(O)O)cc1)N[*:1])[*:2]].Q.G.L.S.[am]}$$$$V2.0), the Kd was 158 µM. `CC(=O)N[C@@H](Cc1ccc(OP(=O)(O)O)cc1)C(=O)N[C@@H](CCC(N)=O)C(=O)NCC(=O)N[C@@H](CC(C)C)C(N)=O` (HELM PEPTIDE1{[ac].[O=C([C@H](Cc1ccc(OP(=O)(O)O)cc1)N[*:1])[*:2]].Q.G.L.[am]}$$$$V2.0) gave an IC50 of 248 µM. Turning to `C=CCN(CC(=O)N[C@@H](CC(C)C)C(N)=O)C(=O)[C@H](CCC(N)=O)NC(=O)[C@H](Cc1ccc(OP(=O)(O)O)cc1)NC(C)=O` (HELM PEPTIDE1{[ac].[O=C([C@H](Cc1ccc(OP(=O)(O)O)cc1)N[*:1])[*:2]].Q.[C=CCN(CC(=O)[*:2])[*:1]].L.[am]}$$$$V2.0), the IC50 was found to be 26.6 µM.
